Calls of active or inactive are those of the source. The rule behind the calls is not given here.
Assays:
[1] = Lipophilicity, logD of compound at pH 7.4; format: physicochemical; details: buffer
[2] = system: NCI-H1975; assay: Antitumor activity against human NCI-H1975 cells xenografted in BALB/c mouse assessed as reduction in tumor volume at 30 mg/kg, po bid administered via oral gavage for 14 days; format: functional, organism-based; details: time 14.0 day
Procedure, shortened: (§1)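 Female BALB/c nude mice, 6–8 weeks old, inoculated s.c. in right flank with 5 × 10^6 NCI-H1975 cells in PBS:Matrigel 1:1. Randomized and dosed by oral gavage BID once mean tumor volume reached ~155 mm3. Tumor size and body weight measured every second day. Volume = 0.5ab2 (a, b long and short diameters). Plasma taken 2, 6, 12 h after the last dose for LC-MS/MS.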

[3] = Plasma protein binding in cynomolgus monkey assessed as unbound fraction by ultracentrifugation method; format: ADME, cell-free, Macaca fascicularis
Procedure, shortened: (§2)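 Plasma protein binding determined by ultracentrifugation, reported as the unbound fraction.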

[4] = Half life in cynomolgus monkey at 0.5 mg/kg, iv; format: ADME, organism-based, Macaca fascicularis; details: in vivo
Procedure, shortened: (§3)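 Cynomolgus monkeys given a single IV bolus of 0.5 mg/kg in 5% DMSO + 5% kolliphor HS 15 + 90% saline. Clearance is plasma clearance after the bolus.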

[5] = system: Ba/F3 EGFR-T790M/C797S/L858R; assay: Antitumor activity against mouse Ba/F3 EGFR-T790M/C797S/L858R cells implanted in NOD SCID mouse assessed as reduction in tumor volume at 100 mg/kg, po bid administered via oral gavage for 14 days; format: functional, organism-based; details: time 14.0 day
[6] = system: NSCLC; format: functional, organism-based; details: Homo sapiens, dose 75-100 mg/kg, route po, time 56.0 day
[7] = Half life in beagle dog at 0.5 mg/kg, iv; format: ADME, organism-based, Canis lupus familiaris; details: in vivo
Procedure, shortened: (§4)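 Beagle dogs, single IV dose of 0.5 mg/kg in 5% DMSO + 5% kolliphor HS 15 + 90% saline. Clearance is plasma clearance.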

[8] = Plasma protein binding in rat assessed as unbound fraction by ultracentrifugation method; format: ADME, cell-free; procedure, shortened: as §2
[9] = Oral bioavailability in Sprague-Dawley rat at […]; format: ADME, organism-based; details: in vivo, dose 2.5 mg/kg
[10] = system: Ba/F3 EGFR-Del19/T790M/C797S; assay: Antitumor activity against osimertinib-resistant mouse Ba/F3 EGFR-Del19/T790M/C797S cells implanted in NOD SCID mouse assessed as reduction in tumor volume at 100 mg/kg , po bid administered via oral gavage for 14 days; format: functional, organism-based; details: time 14.0 day
[11] = Clearance in cynomolgus monkey at 0.5 mg/kg,iv; format: ADME, organism-based, Macaca fascicularis; details: in vivo; procedure, shortened: as §3
[12] = Thermodynamic solubility of the compound at pH 1.5; format: physicochemical; details: buffer
[13] = Plasma clearance in cynomolgus monkey at 0.5 mg/kg, iv; format: ADME, organism-based, Macaca fascicularis; procedure, shortened: as §3
[14] = Thermodynamic solubility of the compound at pH 6.5; format: physicochemical; details: buffer
[15] = Volume of distribution at steady state in Beagle dog at 0.5 mg/kg, iv; format: ADME, organism-based, Canis lupus familiaris; details: in vivo, read-out: Vdss
[16] = Apparent permeability across apical to basolateral side in MDCK-MDR1 cells; format: ADME, cell-based, Canis lupus familiaris; details: dog
[17] = Intrinsic clearance in human hepatocytes assessed per million cells; format: ADME, cell-based, Hepatocyte
Procedure, shortened: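 Intrinsic clearance measured in isolated hepatocytes of each species, expressed in μL/min/million cells.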

[18] = Volume of distribution at steady state in Sprague-Dawley rat at 1 mg/kg, iv; format: ADME, organism-based; details: in vivo, read-out: Vdss
[19] = Volume of distribution at steady state in cynomolgus monkey at 0.5 mg/kg, iv; format: ADME, organism-based, Macaca fascicularis; details: in vivo, read-out: Vdss
[20] = Plasma protein binding in dog assessed as unbound fraction by ultracentrifugation method; format: ADME, cell-free, Canis lupus familiaris; procedure, shortened: as §2
[21] = Plasma clearance in Sprague-Dawley rat at 1 mg/kg, iv; format: ADME, organism-based
Procedure, shortened: (§5)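 Sprague–Dawley rats (n = 3), single IV bolus of 1 mg/kg in 10% DMSO, 10% solutol, 80% of a 20% HP-β-CD solution (in water or in saline, depending on compound). Clearance is plasma clearance after the IV bolus.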

[22] = system: NCI-H1975; assay: Antitumor activity against human NCI-H1975 cells xenografted in BALB/c mouse assessed as reduction in tumor volume at 100 mg/kg , po bid administered via oral gavage for 14 days; format: functional, organism-based; details: time 14.0 day; procedure, shortened: as §1
[23] = Toxicity in BALB/c nude mouse xenografted with human NCI-H1975 cells assessed as effect on body weight at 25 mg/kg , po qd administered via oral gavage for 14 days; format: organism-based; details: in vivo, 336 h, time 14 day
Procedure, shortened: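 Female BALB/c nude mice, 6–8 weeks old, bearing s.c. right-flank NCI-H1975 xenografts (5 × 10^6 cells in PBS:Matrigel 1:1). Once-daily oral gavage began at mean tumor volume ~155 mm3. Body weight and tumor size recorded every second day.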

[24] = Intrinsic clearance in human liver microsomes in presence of NADPH; format: ADME, Microsome
Procedure, shortened: (§6)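 Intrinsic clearance measured in isolated liver microsomes of each species with NADPH, expressed in μL/min/mg.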

[25] = Oral bioavailability in Beagle dog at […], iv; format: ADME, organism-based, Canis lupus familiaris; details: in vivo, dose 2.5 mg/kg
[26] = Half life in Sprague-Dawley rat at 1 mg/kg, iv; format: ADME, organism-based; details: in vivo; procedure, shortened: as §5
[27] = Oral bioavailability in cynomolgus monkey at […], iv; format: ADME, organism-based, Macaca fascicularis; details: in vivo, dose 2.5 mg/kg
[28] = Toxicity in BALB/c nude mouse xenografted with human NCI-H1975 cells assessed as effect on body weight at 100 mg/kg , po bid administered via oral gavage for 14 days; format: organism-based; details: in vivo, 336 h, time 14 day; procedure, shortened: as §1
[29] = Toxicity in BALB/c nude mouse xenografted with human NCI-H1975 cells assessed as effect on body weight at 30 mg/kg, po bid administered via oral gavage for 14 days; format: organism-based; details: in vivo, 336 h, time 14 day; procedure, shortened: as §1
[30] = Plasma clearance in beagle dog at 0.5 mg/kg, iv; format: ADME, organism-based, Canis lupus familiaris; procedure, shortened: as §4
[31] = Plasma protein binding in human assessed as unbound fraction by ultracentrifugation method; format: ADME, cell-free; procedure, shortened: as §2
[32] = Intrinsic clearance in cynomolgus monkey liver microsomes in presence of NADPH; format: ADME, Macaca fascicularis, Microsome; procedure, shortened: as §6

logD [1]: 3.8
Fu [3]: 3.5%
half-life [4]: 3.5 h
half-life [7]: 4.9 h
Fu [8]: 0.9%
F [9]: 48%
clearance [11]: 4.9 mL/min/kg
Therm_solubility [12]: 11000 µg/mL
clearance [13]: 4.9 mL/min/kg
Therm_solubility [14]: 10 µg/mL
Vd [15]: 3.9 L/kg
Papp [16]: 8 10^-6 cm/s
CLH [17]: 23 µL/min
Vd [18]: 2.3 L/kg
Vd [19]: 1.6 L/kg
Fu [20]: 1.4%
clearance [21]: 32.4 mL/min/kg
CLH [24]: 89 µL/min/mg
F [25]: 49%
half-life [26]: 1.3 h
F [27]: 33%
clearance [30]: 13.7 mL/min/kg
Fu [31]: 1.1%
CLH [32]: 109 µL/min/mg
SMILES: CO[C@@H]1CCN(c2nccc(Nc3cc4c(C(C)C)ccc(N5C[C@H](CS(C)(=O)=O)[C@H]5C)c4cn3)n2)C[C@@H]1F [TIGOZERTINIB]
Activity [2]: Active
Activity [5]: Active
Activity [6]: Active
Activity [10]: Active
Activity [22]: Active
Activity [23]: Non-Toxic
Activity [28]: Non-Toxic
Activity [29]: Non-Toxic
